Experimental findings from ChEMBL document CHEMBL1142874, “Design and synthesis of anticonvulsants from a combined phthalimide-GABA-anilide and hydrazone pharmacophore” (Eur J Med Chem, 2007) are described below.

Data set [1] has as its system Mus musculus. Kind of data set: Neurotoxicity in Albino CF1 mouse at 100 mg/kg, ip after 0.5 hrs by Rotarod test. The class given is toxicity, organism-based. More on the design: dose 100 mg/kg, route intraperitoneal. Conditions: in vivo. The method, boiled down:
(§1)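 Rotarod test in mice pre-trained to stay on the rod for two consecutive 90 s trials. Compounds given i.p. at 30, 100 or 300 mg/kg, with testing at 0.5 h and 4 h. Deficit was scored as failure to keep balance on the rod for 1 min in each of three trials. The value recorded is the lowest dose affecting half or more of the mice.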
Background: The rotarod test checks motor coordination on a turning rod.

The subject of data set [2] is Mus musculus. The experiment in a line: Anticonvulsant activity against intraperitoneal picrotoxin-induced seizure in Albino CF1 mouse at 300 mg/kg, ip after 0.5 hrs. The class given is functional, organism-based. More on the design: dose 300 mg/kg. The method, boiled down: (§2)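 Mice received the test compound by intraperitoneal injection at 30, 100 or 300 mg/kg. They were then challenged with intraperitoneal picrotoxin and scored for anticonvulsant protection 0.5 h or 4 h after dosing. The value recorded is the lowest dose that protected half or more of the mice. A dash means no activity up to 300 mg/kg.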

For data set [3], the system named is Mus musculus. Kind of data set: Anticonvulsant activity against subcutaneous strychnine-induced seizure in Albino CF1 mouse at 300 mg/kg, ip after 0.5 hrs. The class given is functional, organism-based. More on the design: dose 300 mg/kg. The method, boiled down:
(§3)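 Test compounds given i.p. to mice at 0.01 mL/g, at 30, 100 or 300 mg/kg. The seizure challenge followed at 0.5 h and at 4 h after dosing. The value recorded is the lowest dose that protected half or more of the mice. Where no activity was seen, the maximum dose given was 300 mg/kg.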

Data set [4] relates to Mus musculus. The experiment in a line: Neurotoxicity in Albino CF1 mouse at 300 mg/kg, ip after 4 hrs by Rotarod test. The class given is toxicity, organism-based. More on the design: dose 300 mg/kg, route intraperitoneal. Conditions: in vivo. The procedure, abridged:
as §1

For data set [5], the system named is Mus musculus. Kind of data set: Anticonvulsant activity against subcutaneous strychnine-induced seizure in Albino CF1 mouse at 300 mg/kg, ip after 4 hrs. The class given is functional, organism-based. More on the design: dose 300 mg/kg. The procedure, abridged: as §3
For data set [6], the system named is Mus musculus. The experiment in a line: Anticonvulsant activity against subcutaneous pentylenetetrazole-induced seizure in Albino CF1 mouse at 300 mg/kg, ip after 0.5 hrs. The class given is functional, organism-based. More on the design: dose 300 mg/kg. The method, boiled down:
as §3

Data set [7] concerns Mus musculus. The experiment in a line: Anticonvulsant activity against intraperitoneal picrotoxin-induced seizure in Albino CF1 mouse at 300 mg/kg, ip after 4 hrs. The class given is functional, organism-based. Further details: dose 300 mg/kg. The procedure, abridged: as §2
Data set [8] concerns Mus musculus. Kind of data set: Anticonvulsant activity in Albino CF1 mouse upto 300 mg/kg, ip in maximal electroshock seizure test. The class given is functional, organism-based. More on the design: dose 300 mg/kg. The procedure, abridged:
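Mice dosed i.p. (0.01 mL/g) at 30, 100 and 300 mg/kg. Electroshock challenge run 30 min and 4 h after dosing.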
(Protection in the maximal electroshock model is a classic sign of anticonvulsant action.)

Data set [9] deals with Mus musculus. Kind of data set: Anticonvulsant activity against subcutaneous pentylenetetrazole-induced seizure in Albino CF1 mouse at 300 mg/kg, ip after 4 hrs. More on the design: dose 300 mg/kg. The class given is functional, organism-based. The method, boiled down:
as §3

Data set [10] concerns Mus musculus. The experiment in a line: Neurotoxicity in Albino CF1 mouse at 300 mg/kg, ip after 0.5 hrs by Rotarod test. To be noted: in vivo. The class given is toxicity, organism-based. More on the design: dose 300 mg/kg, route intraperitoneal. The method, boiled down:
as §1

The subject of data set [11] is Mus musculus. Kind of data set: Anticonvulsant activity against subcutaneous strychnine-induced seizure in Albino CF1 mouse at 100 mg/kg, ip after 4 hrs. The class given is functional, organism-based. More on the design: dose 100 mg/kg. The procedure, abridged:
as §3

Data set [12] concerns Mus musculus. Kind of data set: Anticonvulsant activity against subcutaneous strychnine-induced seizure in Albino CF1 mouse at 100 mg/kg, ip after 0.5 hrs. The class given is functional, organism-based. Further details: dose 100 mg/kg. The method, boiled down: as §3
Data set [13] concerns Mus musculus. The experiment in a line: Anticonvulsant activity against intraperitoneal picrotoxin-induced seizure in Albino CF1 mouse at 100 mg/kg, ip after 0.5 hrs. The class given is functional, organism-based. More on the design: dose 100 mg/kg. The procedure, abridged: as §2
The test system of data set [14] is Mus musculus. The experiment in a line: Anticonvulsant activity against intraperitoneal picrotoxin-induced seizure in Albino CF1 mouse at 100 mg/kg, ip after 4 hrs. Further details: dose 100 mg/kg. The class given is functional, organism-based. The method, boiled down: as §2

Calls of active or inactive are those of the source. The rule behind the calls is not given here.

As to `Cc1ccc(C)c(NC(=O)CCCN2C(=O)c3ccccc3C2=O)c1`, the result with Mus musculus [1] and with Mus musculus [4] was Active. Also, the result in the data set with Mus musculus [2], in the data set on Mus musculus [3] and in the data set on Mus musculus [5] was Active. Further, the result in the data set on Mus musculus [6], in the data set with Mus musculus [7], in the data set with Mus musculus [8] and in the data set on Mus musculus [9] was inactive.

For `O=C(CCCN1C(=O)c2ccccc2C1=O)Nc1ccccc1C(F)(F)F`, the outcome in the data set on Mus musculus [2] and in the data set with Mus musculus [3] was Active. Besides, the Activity result in the data set with Mus musculus [4] is listed as “Active”; in the data set on Mus musculus [10], “Not Active”. Besides, the result with Mus musculus [5], in the data set with Mus musculus [6], with Mus musculus [7], in the data set with Mus musculus [8] and in the data set on Mus musculus [9] was inactive.

Turning to `Cc1ccc(NC(=O)CCCN2C(=O)c3ccccc3C2=O)cc1`, the outcome in the data set with Mus musculus [2] and in the data set with Mus musculus [3] was Active. Besides, the values for the Activity result in the data set with Mus musculus [4] and with Mus musculus [10] were “Active” and “Not Active”, respectively. Besides, the outcome in the data set on Mus musculus [5], in the data set with Mus musculus [6], in the data set with Mus musculus [7], with Mus musculus [8] and with Mus musculus [9] was inactive.

Turning to `O=C(CCCN1C(=O)c2ccccc2C1=O)N/N=C\c1ccccc1`, the Activity entry in the data set with Mus musculus [4] and in the data set on Mus musculus [10] was “Not Active” each time. Also, the result in the data set with Mus musculus [11], with Mus musculus [12], in the data set with Mus musculus [13] and with Mus musculus [14] was Active. Besides, the outcome with Mus musculus [6], in the data set with Mus musculus [8] and in the data set with Mus musculus [9] was inactive.

In the case of `O=C(CCCN1C(=O)c2ccccc2C1=O)NN=C(c1ccccc1)c1ccccc1`, in the data set with Mus musculus [2], the result was Active. Moreover, the result with Mus musculus [3], in the data set with Mus musculus [5], in the data set with Mus musculus [6], with Mus musculus [7], with Mus musculus [8] and in the data set with Mus musculus [9] was inactive. In addition, the Activity entry with Mus musculus [4] and in the data set on Mus musculus [10] was “Not Active” throughout.

With `O=C(CCCN1C(=O)c2ccccc2C1=O)Nc1ccccc1Br`, the outcome with Mus musculus [3], with Mus musculus [5], in the data set with Mus musculus [6], with Mus musculus [8] and with Mus musculus [9] was inactive. The Activity entry with Mus musculus [4] and in the data set with Mus musculus [10] was “Not Active” each time. Also, the result in the data set with Mus musculus [7] and with Mus musculus [13] was Active.

Consider `C/C(=N/NC(=O)CCCN1C(=O)c2ccccc2C1=O)c1ccc([N+](=O)[O-])cc1`, for which the result with Mus musculus [2] and with Mus musculus [12] was Active. In addition, the Activity entry in the data set on Mus musculus [4] is “Not Active”; in the data set on Mus musculus [10], “Active”. Also, the result with Mus musculus [5], in the data set with Mus musculus [6], in the data set on Mus musculus [7], in the data set with Mus musculus [8] and in the data set on Mus musculus [9] was inactive.

As for `O=C(CCCN1C(=O)c2ccccc2C1=O)N/N=C\c1ccc([N+](=O)[O-])cc1`, the outcome with Mus musculus [2], in the data set with Mus musculus [3], in the data set on Mus musculus [5], in the data set with Mus musculus [6], in the data set with Mus musculus [7] and with Mus musculus [8] was inactive. In addition, the result in the data set with Mus musculus [9] was inactive. Besides, the Activity result with Mus musculus [4] and in the data set with Mus musculus [10] was “Not Active” in each case.

`CCC1(C)CC(=O)NC1=O` (stereo not drawn) [ETHOSUXIMIDE]: the outcome in the data set with Mus musculus [2], with Mus musculus [3], with Mus musculus [5], in the data set on Mus musculus [7], in the data set on Mus musculus [8] and with Mus musculus [9] was inactive. The Activity entry in the data set with Mus musculus [4] and in the data set on Mus musculus [10] was “Not Active” throughout. Moreover, in the data set with Mus musculus [6], the outcome was Active.

With `O=C(CCCN1C(=O)c2ccccc2C1=O)Nc1cccc(F)c1`, the outcome with Mus musculus [2], in the data set with Mus musculus [3], with Mus musculus [5] and with Mus musculus [7] was Active. The figures for the Activity result with Mus musculus [4] and in the data set with Mus musculus [10] were “Not Active” and “Active”, respectively. Further, the result in the data set on Mus musculus [6], in the data set with Mus musculus [8] and in the data set on Mus musculus [9] was inactive.

On to `C/C(=N/NC(=O)CCCN1C(=O)c2ccccc2C1=O)c1ccc(O)cc1`, for which the Activity entry with Mus musculus [4] and in the data set on Mus musculus [10] was “Not Active” in each case. Moreover, the result in the data set with Mus musculus [5], in the data set on Mus musculus [6], in the data set on Mus musculus [7], with Mus musculus [8] and with Mus musculus [9] was inactive. Moreover, the result in the data set on Mus musculus [12] and in the data set on Mus musculus [13] was Active.

Regarding `COc1cc(/C=N\NC(=O)CCCN2C(=O)c3ccccc3C2=O)ccc1O`, the result in the data set with Mus musculus [2] was Active. Moreover, the result in the data set on Mus musculus [3], in the data set with Mus musculus [5], with Mus musculus [6], with Mus musculus [7], in the data set with Mus musculus [8] and with Mus musculus [9] was inactive. Further, the Activity result with Mus musculus [4] and in the data set on Mus musculus [10] was “Not Active” each time.

As for `C/C(=N/NC(=O)CCCN1C(=O)c2ccccc2C1=O)c1ccccc1O`, the Activity entry with Mus musculus [4] and in the data set with Mus musculus [10] was “Not Active” each time. The outcome in the data set on Mus musculus [11], in the data set with Mus musculus [7], in the data set with Mus musculus [12] and in the data set with Mus musculus [13] was Active. Further, the result in the data set with Mus musculus [6], in the data set on Mus musculus [8] and in the data set on Mus musculus [9] was inactive.

Turning to `O=C(CCCN1C(=O)c2ccccc2C1=O)N/N=C\c1cccc([N+](=O)[O-])c1`, the outcome with Mus musculus [2] and in the data set with Mus musculus [6] was Active. The result in the data set on Mus musculus [3], in the data set with Mus musculus [5], in the data set with Mus musculus [7], in the data set with Mus musculus [8] and with Mus musculus [9] was inactive. Also, the Activity entry in the data set with Mus musculus [4] and in the data set on Mus musculus [10] was “Not Active” in each case.

For the compound `O=C(CCCN1C(=O)c2ccccc2C1=O)N/N=C\c1ccccc1O`, in the data set with Mus musculus [2], the result was Active. Also, the outcome in the data set on Mus musculus [3], in the data set on Mus musculus [5], with Mus musculus [6], in the data set on Mus musculus [7], with Mus musculus [8] and in the data set on Mus musculus [9] was inactive. The Activity entry in the data set with Mus musculus [4] and in the data set with Mus musculus [10] was “Not Active” in each case.

Consider `C/C(=N/NC(=O)CCCN1C(=O)c2ccccc2C1=O)c1cccc(N)c1`, for which the outcome with Mus musculus [2], in the data set on Mus musculus [3], with Mus musculus [5], in the data set on Mus musculus [6], with Mus musculus [7] and in the data set with Mus musculus [8] was inactive. Further, the result with Mus musculus [9] was inactive. The Activity entry with Mus musculus [4] and with Mus musculus [10] was “Not Active” each time.

With `CC/C(C)=N/NC(=O)CCCN1C(=O)c2ccccc2C1=O`, the result with Mus musculus [2] was Active. Further, the outcome in the data set with Mus musculus [3], with Mus musculus [5], in the data set with Mus musculus [6], in the data set with Mus musculus [7], with Mus musculus [8] and in the data set with Mus musculus [9] was inactive. In addition, the Activity entry with Mus musculus [4] and in the data set on Mus musculus [10] was “Not Active” in each case.
